# From PubChem
# Hits are enriched below; roughly 2% of the tested compounds scored in any of these assays.
# TRAIL sens C8: viability loss with TRAIL in NB7+C8 cells, primary screen, TRAIL sensitizer project, cell-based, ATPlite luminescence. inhibition (viability loss, TRAIL sensitization), % at 10 µM. hit rate 1% among 360,000. AID 624354, 2012;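 active = compounds causing at least 50% loss of cell viability in the single-dose screen, relative to plate controls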
# FLuc act counter: FLuc activators, initial screening, artefact control for FLuc-dependent activation tests, biochemical, ATPlite luminescence. 200,000 tested, under 10 active. ATPlite luciferase biochemical, 10 min; 0 = ATP-free wells, 1 = DMSO control. Luciferin 4-monooxygenase (Photinus pyralis), P08659. activation factor at 10 µM;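 active = luciferase activation factor, scaled between plate controls, of at least 2 with compound at 10 µM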
# Target sequence (P08659 whole entry, looked up): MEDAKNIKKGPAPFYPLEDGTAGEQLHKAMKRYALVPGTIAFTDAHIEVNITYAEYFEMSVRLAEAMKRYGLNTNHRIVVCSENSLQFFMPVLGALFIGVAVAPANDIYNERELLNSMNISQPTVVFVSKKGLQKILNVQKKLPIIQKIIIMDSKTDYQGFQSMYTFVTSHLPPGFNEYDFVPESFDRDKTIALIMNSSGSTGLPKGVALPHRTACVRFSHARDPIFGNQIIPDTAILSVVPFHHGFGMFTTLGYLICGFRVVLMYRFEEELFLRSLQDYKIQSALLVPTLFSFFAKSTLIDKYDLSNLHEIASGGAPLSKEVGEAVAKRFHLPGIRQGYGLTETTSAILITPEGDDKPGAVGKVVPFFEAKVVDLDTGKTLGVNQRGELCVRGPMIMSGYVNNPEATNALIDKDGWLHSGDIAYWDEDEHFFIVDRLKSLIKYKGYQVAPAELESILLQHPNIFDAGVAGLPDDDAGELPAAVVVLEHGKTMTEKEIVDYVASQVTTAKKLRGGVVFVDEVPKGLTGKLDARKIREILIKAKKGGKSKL
#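 test system = cell-free luciferase reagent | medium = PBS as buffer for the ATP substrate | dosing = test compounds dosed from 2 mM stocks in 100% DMSO | incubation = 10 min at ambient temperature | detection = luminescence measurement of luciferase light output | benchmarks = low control with PBS replacing ATP, high control enzyme plus ATP without compound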
# HSP90 inh: HSP90 inhibitors, primary screen, cell lysate, luminescence; Rabbit reticulocyte lysate, luciferase refolding luminescence, 3 h; hit rate 0.91% among 290,000; inhibition, % at 5.6 µM; AID 1789, 2009; Heat shock protein HSP 90 (rabbit reticulocyte lysate; luciferase refolding);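 active = inhibition above the screen-wide mean plus 3 SD, computed separately per campaign, cut at about 16% in these data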;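 note: inhibitors lower the luminescence because luciferase stays unfolded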
# PPC-1+TRAIL kill: compounds killing PPC-1 cancer cells with TRAIL present, primary screen, TRAIL potentiator project, ATPLite luminescence, uHTS; hit rate 0.41% among 220,000; AID 1443, 2008; cell killing (% activity), % at 4 µM or 5 µM; PPC-1 cells + TRAIL, ATPLite viability luminescence;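 active = cell killing above 50% in the first pass at 4 µM, then a duplicate retest at 5 µM averaging 50% or more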
# FLuc inh counter: firefly luciferase enzyme inhibitors, primary screen, artefact control for luciferase-based inhibitor screens, biochemical, luminescence, ATPLite; Luciferin 4-monooxygenase (Photinus pyralis), P08659; 10 min; inhibition, % at 10 µM; hit rate 1.5% among 200,000; AID 1006, 2008;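 active = inhibition above about 50% when tested at 10 µM, limit read from the data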
# PPC-1 tox: cytotoxicity in PPC-1 cells, confirmation, cytotoxicity control for TRAIL apoptosis potentiator project, cell-based, ATP content luminescence. shares compounds with PPC-1+TRAIL kill. PPC-1 viability, ATPlite luminescence, overnight. cytotoxicity, % at 5 µM. hit rate 50% among 1,200. AID 1447, 2008;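 active = reconfirmed compounds whose average cytotoxicity reaches 50% or more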
# HSP90 inh confirm: HSP90 inhibitors, confirmation, cell lysate, luminescence; shares compounds with HSP90 inh; rabbit reticulocyte lysate, luciferase refolding luminescence, 3 h; inhibition, % at 5.9 µM; hit rate 64% among 2,300; in the data active = inhibition above about 18%
# FLuc counter: firefly luciferase inhibitors, HSP90 counter-screen, confirmation, artefact control for HSP90 inhibitor project, biochemical, luminescence, triplicate. AID 1847, 2009. purified native firefly luciferase. inhibition, % at 5.9 µM. hit rate 48% among 2,300. shares compounds with HSP90 inh;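 active = inhibition above the mean inhibition of all tested sample wells plus 3 SD, cut at about 10% in these data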
# Numbers stand for hits; . = inactive; / = no result given.
SMILES,TRAIL sens C8,FLuc act counter,HSP90 inh,PPC-1+TRAIL kill,FLuc inh counter,PPC-1 tox,HSP90 inh confirm,FLuc counter
Nc1ccc2nc(-c3cccc(-c4nc5ccc(N)cc5[nH]4)n3)[nH]c2c1,.,/,.,/,/,/,/,/
Cc1cccc(NS(=O)(=O)c2cc(C(=O)N3CCc4ccccc4C3)ccc2Cl)c1C,.,.,.,.,.,.,/,/
Cc1c(N(C)S(=O)(=O)c2cccc(C(=O)NC(C)C)c2)c(=O)n(-c2ccccc2)n1C,.,/,.,/,/,/,/,/
Clc1ccc2nc(-c3ccc4c(c3)OCO4)cn2c1,79,.,24,80,93,74,73,71
Cc1csc(NC(=O)c2cn3ccccc3n2)n1,85,.,54,80,94,78,70,62
COc1ccc(-c2nn(-c3ccccc3)cc2C(=O)Nc2ccc(C(=O)O)cc2)cc1OC,.,/,.,/,/,/,/,/
CC(C)(C)NS(=O)(=O)c1ccc(CCC(=O)N2CCCC2)cc1,.,.,.,.,.,/,/,/
Cc1ccccc1N1Cc2ccccc2C1=O,.,/,/,/,/,/,/,/
O=C(CSc1nnc(NC(=O)c2cccc(F)c2)s1)NCc1ccco1,.,/,.,/,/,/,/,/
c1ccc2nc(-c3ccc(N4CCOCC4)cc3)ccc2c1,72.9,.,26.5,73.0,88.3,77.1,79.5,71.2
CCNC(=O)N1CCNC(=O)C1CC(=O)OC (stereo unspecified),.,.,.,.,.,.,/,/
Cc1ccc(S(=O)(=O)N2[C@@H](c3ccc(Br)cc3)C(C(=O)O)=CC[C@H]2c2ccc3c(c2)OCO3)cc1,.,/,/,/,/,/,/,/
CCN(CC)S(=O)(=O)c1ccc(N2CCN(c3cccc(OC)c3)CC2)c([N+](=O)[O-])c1,.,.,.,.,.,/,/,/
Cc1cc2nc3c(=O)n(C4CCCCC4)c(=O)[nH]c3nc2cc1N,.,.,.,.,.,/,/,/
Cc1csc(NC(=O)c2cc3c(s2)CCCC3)n1,77.6,.,35.1,66.5,93.6,69.4,49.8,49.5
NC(=O)C1(N2CCCCC2)CCN(C(=O)c2cc(COc3c(F)cccc3F)on2)CC1,.,/,/,/,/,/,/,/
CCCc1nc(SCC(=O)Nc2nccs2)c2ccccc2n1,.,/,.,/,/,/,/,/
CCOC(=O)c1cn[nH]c1NC(=S)Nc1ccc(OC)cc1,67.1,/,64.7,60.1,/,59.4,65.4,61.6
Cc1ccc(C(=O)n2c(N)nc3ccccc32)cc1,95.2,.,59.7,92.2,96.7,92.8,88.7,83.0
CC(C)(C)SCCNC(=O)c1ccccc1,.,.,.,.,.,/,/,/
CCOc1ccc(-c2cn3ccccc3n2)cc1,84,.,27,91,97,89,64,47
Cc1cnc(NC(=O)c2cc3c(s2)CCCC3)s1,92.5,.,43.4,72.0,93.0,70.1,66.0,64.3
Oc1ccc(C[C@H]2CNC(=S)N2CC2CCCN2C[C@H](Cc2ccc(O)cc2)N2C[C@H](Cc3ccccc3)N(CCc3ccccc3)C2=S)cc1 (stereo partly specified),.,/,/,/,/,/,/,/
CC(C)c1ccc(NC(=O)c2csnn2)cc1,.,.,20,.,68,.,33,23
CCN1C=CC(=C2C(=O)c3ccccc3C2=O)C=C1,91,.,86,96,98,96,93,87
SMILES,TRAIL sens C8,FLuc act counter,HSP90 inh,PPC-1+TRAIL kill,FLuc inh counter,PPC-1 tox,HSP90 inh confirm,FLuc counter
COc1cccc(/C=N/Nc2nccnc2Cl)c1O,72,.,55,.,84,.,72,59
CCc1ccn2cc(-c3cc(-c4ccccc4)no3)nc2c1,90,/,82,81,/,80,86,84
CCCCN(C)S(=O)(=O)c1c(C)[nH]c(=O)[nH]c1=O,.,.,25,.,.,.,.,.
Cc1ccc2oc(/N=C(\N)NC(=O)C(C)(C)C)nc2c1,86,/,81,83,/,83,85,83
O=C(Nc1ccc2c(c1)OCCO2)c1ccccn1,74.8,.,24.8,.,93.0,53.0,66.6,52.6
O=C(Nc1ccc(OC(F)(F)F)cc1)c1ccc2ccccc2n1,.,.,.,.,.,/,/,/
CCOc1ccc(NC(=O)c2ccc3c(=O)n(-c4ccc(OC)cc4OC)c(=S)[nH]c3c2)cc1,.,/,69,/,/,/,.,.
NC1=NC(=O)C(=Cc2ccccc2)S1,.,/,/,/,/,/,/,/
COc1ccc(-c2nc3ccccc3[nH]2)cc1,79,.,20,78,93,77,47,33
O=C(Nc1ccc(N2CCCCC2)cc1)c1ccccn1,92.9,.,91.9,96.5,97.4,96.5,93.2,89.3
CC(C)C1Cc2[nH]c(=S)[nH]c(=O)c2C(c2ccc(Cl)cc2)O1 (stereo unspecified),.,/,/,/,/,/,/,/
CCc1ccc(NC(=O)c2cnn3ccccc23)cc1,58,.,65,.,78,50,78,71
CC(C)Oc1cccc(-c2cc(C(=O)NN3CCOCC3)c3ccccc3n2)c1,.,/,.,/,/,/,/,/
CC(C)NC(=O)C1CCCN(S(=O)(=O)c2cccs2)C1 (stereo unspecified),.,.,.,.,.,.,/,/
Cc1[nH]n(-c2ccccc2)c(=O)c1N=Nc1ccc(C(N)=O)cc1,.,/,25,/,/,/,39,.
O=C(O)c1ccc(NNC(=S)Nc2cc(C(F)(F)F)ccc2Cl)cc1,.,/,61,/,/,/,54,53
O=C(COc1ccc(CO)cc1Cl)Nc1ccc(F)cc1,54,.,37,.,72,.,39,36
COc1ccc(-c2nnc3n2N=C(C)CS3)cc1,.,.,.,.,.,/,/,/
CC(C)c1ccc(/C=N/NC(=O)c2ccccn2)cc1,81.0,/,28.1,68.7,/,66.3,69.0,62.8
Nc1ccc2nc(-c3cc(Cl)c(N)c(Cl)c3)[nH]c2c1,.,.,.,.,.,/,/,/
CCOc1ccc(OCC(=O)Nc2nccs2)cc1,65.6,.,54.0,.,83.2,51.5,77.3,69.8
COc1ccc(NC(=O)O/N=C/c2c(C)nn(C(C)(C)C)c2C)cc1,.,/,33,72,/,74,51,53
Cc1ccc(C(=O)O/N=C(\N)c2ccccc2)c(Cl)c1,94.2,/,56.4,81.2,/,80.4,79.6,86.6
